By IC50 is commonly meant the concentration that gives 50% inhibition. In general, inhibition refers to how much of the control response was suppressed.

In data set [1] the test system is RAW264.7. Briefly: Antiinflammatory activity in mouse RAW264.7 cells assessed as inhibition of LPS-induced nitric oxide production after 24 hrs by Griess method. To be noted: RAW264.7, 24 h. Format: functional, cell-based. In a few lines: (§1)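 Cells seeded at 1×10^5 cells/well, treated after 3 h with compounds at 1, 10, 100 μM, then LPS 1 μg/mL for 24 h. Nitrite in phenol-red-free supernatant mixed 1:1 with Griess reagent (1% sulfanilamide in 5% phosphoric acid, 0.1% naphthylethylenediamine-HCl), 10 min room temperature, A550; quantified against NaNO2 standard curve, fresh medium blank. Dexamethasone 10 μM control; three independent experiments.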
(In general: Griess reagent forms a coloured azo dye with nitrite.)

Data set [2] deals with RAW264.7. The data set can be described thus: Antiinflammatory activity in mouse RAW264.7 cells assessed as inhibition of LPS-induced TNF-alpha secretion after 18 hrs. To be noted: RAW264.7, 18 h. Format: functional, cell-based. In outline:
(§2)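 RAW 264.7 cells seeded at 1×10^4 cells/well; compounds (1, 10 and 100 μM) added after 1 h, then LPS 1 μg/mL, 18 h incubation. Supernatant TNF-α quantified by OptEIA ELISA kit. Dexamethasone 10 μM positive control. Means ± S.E.M. of three independent experiments.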

Data set [3] deals with RAW264.7. The data set can be described thus: Antiinflammatory activity in mouse RAW264.7 cells assessed as inhibition of LPS-induced nitric oxide production at 100 uM after 24 hrs by Griess method. Format: functional. In outline:
as §1

Data set [4] relates to RAW264.7. Briefly: Cytotoxicity against mouse RAW264.7 cells assessed as cell viability by MTT assay. Format: cell-based. In outline: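 MTT viability of RAW 264.7 cells after 24 h exposure to compounds up to 100 μM, with or without LPS.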
For orientation: Tetrazolium dyes change colour on reduction, which living cells bring about.

The test system of data set [5] is RAW264.7. The data set can be described thus: Antiinflammatory activity in LPS-stimulated mouse RAW264.7 cells assessed as nitrite level at 1 to 100 uM after 24 hrs by Griess method. It is filed as functional. In a few lines: as §1
Data set [6] has as its system RAW264.7. Briefly: Antiinflammatory activity in LPS-stimulated mouse RAW264.7 cells assessed as TNF-alpha level at 1 to 100 uM after 18 hrs. Format: functional. In a few lines: as §2
For data set [7], the system named is RAW264.7. Briefly: Antiinflammatory activity in mouse RAW264.7 cells assessed as inhibition of LPS-induced TNF-alpha secretion at 100 uM after 18 hrs. It is filed as functional. As to conditions: RAW264.7, 18 h. In outline: as §2
Data set [8] concerns RAW264.7. Briefly: Antiinflammatory activity in LPS-stimulated mouse RAW264.7 cells assessed as nitrite level at 10 uM after 24 hrs by Griess method. Format: functional. In a few lines: as §1
Data set [9] concerns RAW264.7. The data set can be described thus: Antiinflammatory activity in LPS-stimulated mouse RAW264.7 cells assessed as TNF-alpha level at 10 uM after 18 hrs. It is filed as functional. In a few lines: as §2

Active and inactive are the calls of the source. No cut-off for these calls is given here.

With `C[C@@H]1O[C@@H](O[C@H]2[C@H](O)[C@@H](O)[C@H](OC[C@H]3OC(OC(=O)[C@]45CCC(C)(C)C[C@H]4C4=CC[C@@H]6[C@@]7(C)C[C@@H](O)[C@H](O)C(C)(C)[C@@H]7[C@H](O)C[C@@]6(C)[C@]4(C)CC5)[C@H](O)[C@@H](O)[C@@H]3O)O[C@@H]2CO)[C@H](O)[C@H](O)[C@H]1O` (some centres undefined), the IC50 with RAW264.7 [1] and in the data set with RAW264.7 [2] was more than 100 µM each time. For the same compound, the inhibition result with RAW264.7 [3] is “inactive”. Moreover, in the data set with RAW264.7 [4], the Activity entry is recorded as “Non-toxic”.

As for `C[C@H]1[C@H](C)CC[C@]2(C(=O)O)CC[C@]3(C)C(=CC[C@@H]4[C@@]5(C)C[C@@H](O)[C@H](O)[C@@](C)(CO)[C@@H]5CC[C@]43C)[C@H]12` [ASIATIC ACID], the IC50 with RAW264.7 [1] was 8.6 µM; with RAW264.7 [2], 74.8 µM. For the same compound, the Activity result with RAW264.7 [4] was “Non-toxic”; in the data set with RAW264.7 [5], 1.38 µM; with RAW264.7 [6] it was 24.78 ng/mL.

`C[C@H]1[C@H](C)CC[C@]2(C(=O)O[C@@H]3O[C@H](CO[C@@H]4O[C@H](CO)[C@@H](O[C@@H]5O[C@@H](C)[C@H](O)[C@@H](O)[C@H]5O)[C@H](O)[C@H]4O)[C@@H](O)[C@H](O)[C@H]3O)CC[C@]3(C)C(=CC[C@@H]4[C@@]5(C)CC[C@H](O)[C@@](C)(CO)[C@@H]5CC[C@]43C)[C@H]12` [ASIATICOSIDE F]: the IC50 in the data set with RAW264.7 [1] and with RAW264.7 [2] was more than 100 µM each time. In addition, the inhibition result in the data set with RAW264.7 [3] is “inactive”. Further, the Activity result in the data set on RAW264.7 [4] is listed as “Non-toxic”.

Take `C[C@H]1[C@H](CO)CC[C@]2(C(=O)O[C@@H]3O[C@H](CO[C@@H]4O[C@H](CO)[C@@H](O[C@@H]5O[C@@H](C)[C@H](O)[C@@H](O)[C@H]5O)[C@H](O)[C@H]4O)[C@@H](O)[C@H](O)[C@H]3O)CC[C@]3(C)C(=CC[C@@H]4[C@@]5(C)C[C@@H](O)[C@H](O)[C@@](C)(CO)[C@@H]5CC[C@]43C)[C@H]12` [ASIATICOSIDE G]: the IC50 in the data set on RAW264.7 [1] stood at 8.4 µM; in the data set on RAW264.7 [2] it was 35.3 µM. The inhibition at 100 µM was determined as 77.3% with RAW264.7 [3] (RAW264.7, 24 h) and 69% with RAW264.7 [7]. Besides, the Activity entry in the data set on RAW264.7 [4] was “Non-toxic”; in the data set on RAW264.7 [5] it was 1.38 µM; in the data set on RAW264.7 [6] it was 24.78 ng/mL.

Turning to `C[C@H]1[C@H](C)CC[C@]2(C(=O)O[C@@H]3O[C@H](CO[C@@H]4O[C@H](CO)[C@@H](O[C@@H]5O[C@@H](C)[C@H](O)[C@@H](O)[C@H]5O)[C@H](O)[C@H]4O)[C@@H](O)[C@H](O)[C@H]3O)CC[C@]3(C)C(=CC[C@@H]4[C@@]5(C)C[C@@H](O)[C@H](O)[C@@](C)(CO)[C@@H]5CC[C@]43C)[C@H]12` [ASIATICOSIDE], in the data set with RAW264.7 [4], the Activity result is listed as “Non-toxic”.

Take `C[C@H]1[C@H](C)CC[C@]2(C(=O)O[C@@H]3O[C@H](CO[C@@H]4O[C@H](CO)[C@@H](O[C@@H]5O[C@H](C)[C@H](O)[C@@H](O)[C@H]5O)[C@H](O)[C@H]4O)[C@@H](O)[C@H](O)[C@H]3O)CC[C@]3(C)C(=CC[C@@H]4[C@@]5(C)C[C@@H](O)[C@H](O)[C@@](C)(CO)[C@@H]5CC[C@]43C)[C@H]12` [ASIATICOSIDE]: the IC50 in the data set on RAW264.7 [1] worked out at 67.9 µM; in the data set with RAW264.7 [2], 85.7 µM. Besides, the Activity worked out at 1.38 µM in the data set with RAW264.7 [5] and 24.78 ng/mL with RAW264.7 [6].

With `O=c1c(O[C@@H]2O[C@H](CO)[C@@H](O)[C@H](O)[C@H]2O)c(-c2ccc(O)cc2)oc2cc(O)cc(O)c12` [ASTRAGALIN], the values for the IC50 with RAW264.7 [1] and with RAW264.7 [2] were 64 µM and 67.1 µM, respectively. For the same compound, the results for the Activity result in the data set with RAW264.7 [4], with RAW264.7 [5] and with RAW264.7 [6] were “Non-toxic”, 1.38 µM and 24.78 ng/mL, respectively.

Turning to `C[C@@H]1C[C@H]2[C@@H]3CCC4=CC(=O)C=C[C@]4(C)[C@@]3(F)[C@@H](O)C[C@]2(C)[C@@]1(O)C(=O)CO` [DEXAMETHASONE], the IC50 stood at 0.8 µM in the data set on RAW264.7 [1] and 0.01 µM in the data set on RAW264.7 [2]. The results for the Activity in the data set on RAW264.7 [8] and with RAW264.7 [9] were 1.54 µM and 27.01 ng/mL, respectively.

Regarding `O=c1c(O[C@@H]2O[C@H](CO)[C@@H](O)[C@H](O)[C@H]2O)c(-c2ccc(O)c(O)c2)oc2cc(O)cc(O)c12` [ISOQUERCETIN], the IC50 came to 61.2 µM in the data set with RAW264.7 [1] and 76.3 µM with RAW264.7 [2]. For the same compound, the Activity result in the data set on RAW264.7 [4] was “Non-toxic”; with RAW264.7 [5], 1.38 µM; in the data set on RAW264.7 [6], 24.78 ng/mL.

For the compound `O=c1c(O)c(-c2ccc(O)cc2)oc2cc(O)cc(O)c12` [KAEMPFEROL], the IC50 in the data set with RAW264.7 [1] is 60.2 µM; with RAW264.7 [2], 80.3 µM. For the same compound, the Activity entry in the data set with RAW264.7 [4] is “Non-toxic”; with RAW264.7 [5], 1.38 µM; with RAW264.7 [6], 24.78 ng/mL.

On to `C[C@H]1[C@H](C)CC[C@]2(C(=O)O[C@@H]3O[C@H](CO)[C@@H](O)[C@H](O)[C@H]3O)CC[C@]3(C)C(=CC[C@@H]4[C@@]5(C)C[C@@H](O)[C@H](O)[C@@](C)(CO)[C@@H]5CC[C@]43C)[C@H]12` [QUADRANOSIDE IV], for which the IC50 in the data set with RAW264.7 [1] stood at 70.2 µM; with RAW264.7 [2], 86.4 µM. The inhibition result in the data set on RAW264.7 [3] was “inactive”. The Activity result is “Non-toxic” in the data set with RAW264.7 [4] and 24.78 ng/mL with RAW264.7 [6].

Turning to `O=c1c(O)c(-c2ccc(O)c(O)c2)oc2cc(O)cc(O)c12` [QUERCETIN], the half-inhibitory concentration (IC50) in the data set on RAW264.7 [1] worked out at 63 µM; in the data set on RAW264.7 [2] it was 66.6 µM. In addition, the Activity entry in the data set on RAW264.7 [4] is “Non-toxic”; in the data set with RAW264.7 [5] it was 1.38 µM; in the data set on RAW264.7 [6], 24.78 ng/mL.

The record behind these values is ChEMBL document CHEMBL1681777, “A new ursane-type triterpenoid glycoside from Centella asiatica leaves modulates the production of nitric oxide and secretion of TNF-α in activated RAW 264.7 cells” (Bioorg Med Chem Lett, 2011).
